Laboratory results taken from ChEMBL document CHEMBL1148443, “Importance of phenolic address groups in opioid kappa receptor selective antagonists” (J Med Chem, 2004).

Legend:
[1] = target: Opioid receptors; mu & kappa (Homo sapiens) (UniProt P41145+P35372); assay: Selectivity of compound for mu opioid receptor to that of kappa opioid receptor; assay type: protein assay
[2] = organism: Cavia porcellus; assay: Functional antagonism was obtained by the ability of compound to inhibit stimulation of [35S]GTP gamma S binding produced by selective agonists DAMGO in guinea pig caudate membranes
[3] = organism: Cavia porcellus; assay: Functional antagonism was obtained by the ability of compound to inhibit stimulation of [35S]GTP gamma S binding produced by selective agonists U69,593 in guinea pig caudate membranes
[4] = organism: Cavia porcellus; assay: Functional antagonism was obtained by the ability of compound to inhibit stimulation of [35S]GTP gamma S binding produced by selective agonists SNC-80 in guinea pig caudate membranes
[5] = target: Opioid receptors; delta & kappa (Homo sapiens) (UniProt P41145+P41143); assay: Selectivity of compound for delta opioid receptor to that of kappa opioid receptor; assay type: protein assay
Sequence of Opioid receptors; delta & kappa (Homo sapiens) (P41143 whole entry, looked up): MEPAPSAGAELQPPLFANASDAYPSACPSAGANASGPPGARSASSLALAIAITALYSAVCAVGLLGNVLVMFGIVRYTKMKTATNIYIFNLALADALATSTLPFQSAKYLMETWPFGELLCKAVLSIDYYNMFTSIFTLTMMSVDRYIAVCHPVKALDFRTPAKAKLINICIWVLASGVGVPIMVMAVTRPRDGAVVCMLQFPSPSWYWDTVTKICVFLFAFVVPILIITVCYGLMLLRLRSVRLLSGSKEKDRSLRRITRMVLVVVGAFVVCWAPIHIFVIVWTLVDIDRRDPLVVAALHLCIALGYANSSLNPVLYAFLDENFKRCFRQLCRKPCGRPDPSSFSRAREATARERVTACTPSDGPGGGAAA
Sequence of Opioid receptors; delta & kappa (Homo sapiens) (P41145 whole entry, looked up): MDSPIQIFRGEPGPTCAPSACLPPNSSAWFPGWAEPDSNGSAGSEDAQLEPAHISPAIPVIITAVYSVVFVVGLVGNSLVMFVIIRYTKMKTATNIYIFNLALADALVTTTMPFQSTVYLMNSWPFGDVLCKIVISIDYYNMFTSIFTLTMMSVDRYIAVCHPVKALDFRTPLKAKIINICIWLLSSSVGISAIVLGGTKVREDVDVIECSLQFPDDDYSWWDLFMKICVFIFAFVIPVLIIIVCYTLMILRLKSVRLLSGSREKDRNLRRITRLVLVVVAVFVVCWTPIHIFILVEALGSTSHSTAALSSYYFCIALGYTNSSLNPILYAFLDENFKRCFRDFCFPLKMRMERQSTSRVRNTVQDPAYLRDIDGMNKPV

[6] = target: Kappa-type opioid receptor (Cavia porcellus, UniProt P41144); assay: Binding affinity of compound for Opioid receptor kappa 1 was determined using [3H]U-69593 as radioligand from guinea pig caudate
Sequence of Kappa-type opioid receptor (P41144 whole entry): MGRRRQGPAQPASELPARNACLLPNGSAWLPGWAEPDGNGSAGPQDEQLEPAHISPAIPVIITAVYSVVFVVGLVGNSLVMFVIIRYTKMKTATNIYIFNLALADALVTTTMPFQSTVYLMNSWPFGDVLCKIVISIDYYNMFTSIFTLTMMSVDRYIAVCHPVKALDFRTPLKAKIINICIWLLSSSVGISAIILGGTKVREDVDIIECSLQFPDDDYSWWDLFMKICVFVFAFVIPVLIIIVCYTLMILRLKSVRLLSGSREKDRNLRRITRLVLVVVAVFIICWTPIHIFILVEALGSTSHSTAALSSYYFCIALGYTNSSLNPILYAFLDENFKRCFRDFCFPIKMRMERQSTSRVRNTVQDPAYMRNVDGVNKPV
In short: (§1)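 Competitive binding assays. Mu and delta receptors came from rat brain membranes. Kappa receptors came from guinea pig caudate membranes.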

[7] = target: Delta-type opioid receptor (Rattus norvegicus, UniProt P33533); assay: Binding affinity of compound for opioid receptor delta 1 was determined using [3H]DADLE as radioligand from rat brain tissue
Sequence of Delta-type opioid receptor (P33533 whole entry): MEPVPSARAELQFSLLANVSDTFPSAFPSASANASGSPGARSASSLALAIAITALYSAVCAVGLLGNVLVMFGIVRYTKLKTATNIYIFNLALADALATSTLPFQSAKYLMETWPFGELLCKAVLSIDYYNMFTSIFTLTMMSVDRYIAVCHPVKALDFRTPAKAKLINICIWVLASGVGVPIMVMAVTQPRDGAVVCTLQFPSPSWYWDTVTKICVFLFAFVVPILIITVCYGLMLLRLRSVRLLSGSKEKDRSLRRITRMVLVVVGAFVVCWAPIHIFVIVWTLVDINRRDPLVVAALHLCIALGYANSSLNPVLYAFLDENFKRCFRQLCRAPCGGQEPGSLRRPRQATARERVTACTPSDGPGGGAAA
In short: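 Competitive binding assays. Mu and delta receptors came from rat brain membranes. Kappa receptors came from guinea pig caudate membranes. Test compounds displaced the receptor-selective radioligand.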

[8] = target: Mu-type opioid receptor (Rattus norvegicus, UniProt P33535); assay: Binding affinity of compound for Opioid receptor mu 1 was determined using [3H]DAMGO as radioligand from rat brain tissue; in short: as §1
Sequence of Mu-type opioid receptor (P33535 whole entry): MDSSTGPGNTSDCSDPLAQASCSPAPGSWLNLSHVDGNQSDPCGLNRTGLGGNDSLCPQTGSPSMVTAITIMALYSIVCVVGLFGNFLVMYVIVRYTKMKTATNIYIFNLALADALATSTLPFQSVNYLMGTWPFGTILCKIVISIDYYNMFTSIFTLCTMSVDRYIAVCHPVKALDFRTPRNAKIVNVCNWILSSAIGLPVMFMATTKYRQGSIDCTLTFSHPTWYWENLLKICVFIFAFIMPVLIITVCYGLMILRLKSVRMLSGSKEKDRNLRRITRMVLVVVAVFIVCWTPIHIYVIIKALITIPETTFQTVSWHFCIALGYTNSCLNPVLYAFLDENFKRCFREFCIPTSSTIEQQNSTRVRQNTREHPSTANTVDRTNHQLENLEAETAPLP

Sequence of Opioid receptors; mu & kappa (Homo sapiens) (P35372 whole entry, looked up): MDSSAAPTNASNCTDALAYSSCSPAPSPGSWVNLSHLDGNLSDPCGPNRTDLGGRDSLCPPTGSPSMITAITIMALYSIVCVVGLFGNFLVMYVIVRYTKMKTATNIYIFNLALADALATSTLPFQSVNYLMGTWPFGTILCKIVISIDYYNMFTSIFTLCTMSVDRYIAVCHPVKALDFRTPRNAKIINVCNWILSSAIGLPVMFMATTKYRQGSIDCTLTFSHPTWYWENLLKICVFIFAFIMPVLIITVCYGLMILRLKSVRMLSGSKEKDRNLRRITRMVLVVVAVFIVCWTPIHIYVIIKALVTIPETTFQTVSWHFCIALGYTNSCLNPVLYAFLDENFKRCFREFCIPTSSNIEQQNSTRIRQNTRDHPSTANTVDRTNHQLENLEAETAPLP
Sequence of Opioid receptors; mu & kappa (Homo sapiens) (P41145 whole entry, looked up): as the sequence (P41145 whole entry, looked up) above

`CC(C)[C@@H](CN1CC[C@@](C)(c2cccc(O)c2)[C@@H](C)C1)NC(=O)CCc1ccc(O)cc1` was tested, and the Selectivity [1] was 45, the Ki [2] was 7.25 nM and the Ki [3] was 4.7 nM. It also gave a Ki [4] of 450 nM and a Selectivity [5] of over 885.

Compound `CC(C)[C@@H](CN1CC[C@@](C)(c2cccc(O)c2)[C@@H](C)C1)NC(=O)[C@H]1Cc2ccc(O)cc2CN1` [JDTIC] has a Selectivity [1] of 12, a Ki [2] of 2.16 nM and a Ki [3] of 0.02 nM. It also gave a Ki [4] of over 300 nM and a Selectivity [5] of 940.

`CC(C)[C@@H](CN1CC[C@@](C)(c2cccc(O)c2)[C@@H](C)C1)NC(=O)CCc1ccccc1` was tested, and the Selectivity [1] was 2, the Ki [6] was 446 nM and the Ki [7] was over 5050 nM. It also gave a Ki [8] of 946 nM and a Selectivity [5] of 11.

With `Oc1ccc2c3c1O[C@H]1c4[nH]c5c(c4C[C@@]4(O)[C@@H](C2)N(CC2CC2)CC[C@]314)C[C@@]1(O)[C@H]2Cc3ccc(O)c4c3[C@@]1(CCN2CC1CC1)[C@H]5O4` (relative stereo) [NORBINALTORPHIMINE] the Ki [2] was 16.7 nM and the Ki [3] was 0.038 nM.

With `CC(C)[C@@H](CN1CC[C@@](C)(c2cccc(O)c2)[C@@H](C)C1)NC(=O)[C@H]1Cc2ccccc2CN1` the Selectivity [1] was 369, the Ki [2] was 68.6 nM and the Ki [3] was 11.5 nM. It also gave a Ki [4] of 213 nM and a Selectivity [5] of over 2330.

`Oc1ccc2c3c1O[C@H]1c4[nH]c5c(c4C[C@@]4(O)[C@@H](C2)N(CC2CC2)CC[C@]314)C[C@@]1(O)[C@H]2Cc3ccc(O)c4c3[C@@]1(CCN2CC1CC1)[C@H]5O4` [NORBINALTORPHIMINE] was tested, and the Ki [6] was 1.33 nM and the Ki [7] was 111 nM.
